Mot1-301 SUMO: SUMOylation pathway inhibition by Mot1-301 growth rescue; S. cerevisiae Mot1-301 growth rescue, ATP luminescence, 38.5C; percent above DMSO median, 100 means doubled; growth rescue, % at 18.8 µM; 320,000 compounds, 1% hits; AID 2716;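 active = every valid replicate shows activation above 250% relative to neutral control wells; inactive = the rest, any valid replicate at or below 250%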
CR mimetic SO: yeast age-related superoxide inhibition as caloric restriction mimetic | superoxide response (% of plate mean), % at 10 µM | S. cerevisiae aged cells, superoxide DHE fluorescence; stronger effect = lower value | 330,000 compounds, 0.18% hits | AID 2690;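 active = superoxide response under a set limit, about three screen SD below normal, cut at about 65% in these data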;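 note: yeast aged for seven days with compound at 30 °C before DHE staining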
Ecoli rRNA inh: selective bacterial rRNA inhibition in E. coli; E. coli WT GFP vs humanized-ribosome RFP mutants, fluorescence, 24 h; stronger effect = lower value; DMSO median 0, no signal -100; GFP signal change (wild-type ribosome), % (test concentration not listed); 350,000 compounds, 1.6% hits; AID 720706;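 active = significant combined selectivity score with lowered wild-type GFP, culture density cut under 30%, mutant RFP and density less affected; inactive = any of these conditions unmet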
Cneo AK release: Cryptococcus neoformans lysis via adenylate kinase release | lysis activity, % at 15 µM | 360,000 compounds, 0.2% hits | C. neoformans lysis, adenylate kinase release luminescence, 4 h; normalised: neutral wells 0, clomiphene wells 100 | AID 651654;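 active = mean lysis activity across replicates of at least 80%, whatever share of replicates individually reach that level; inactive = mean lysis activity below 80%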
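read-out = cell lysis signal | test system = log-phase Cryptococcus neoformans yeast cells | input = cells at 5 × 10^6 per mL | medium = fresh YPD growth medium | signal = luminescent adenylate kinase detection reagent | timing = 4 h at 37 °C static, read 1 h later | dosing = single dose | controls = Clomiphene as positive lysis control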
PglD DTNB: PglD (C. jejuni) enzyme inhibition; purified PglD enzyme, DTNB colorimetric CoA detection; inhibition, % at 12.5 µM; 360,000 compounds, 0.098% hits; in the data active = inhibition above about 16%, passing the limit was not always enough; inconclusive = no clear call, values can overlap the other calls
PglD confirm: PglD (C. jejuni) inhibition confirmation | inhibition, % at 20 µM | 320 tested, under 10 active | shares compounds with PglD DTNB | Purified C. jejuni PglD, DTNB absorbance 412 nm;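 active = mean inhibition across replicates of at least 20% with every single replicate also at 20% or more; inconclusive = mean inhibition at least 20% but some replicate falls below 20%; inactive = mean inhibition under 20% and not all replicates reach it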;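 note: initial rate of CoA release by acetyl transfer from AcCoA to the UDP-4-amino sugar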
A number is an active result; 0 = inactive; ? = inconclusive; - = no result given. Hits are enriched below; roughly 2.2% of the tested compounds scored in any of these assays.

SMILES | Mot1-301 SUMO | CR mimetic SO | Ecoli rRNA inh | Cneo AK release | PglD DTNB | PglD confirm
COc1ccc(CN(C)C[C@H]2OCCCC[C@@H](C)Oc3ccc(NC(=O)NC4CCCCC4)cc3C(=O)N([C@@H](C)CO)C[C@@H]2C)cc1 | - | - | 0 | 0 | 0 | -
COc1ccc(N2CCN(/C(=N\S(=O)(=O)c3ccccc3)Nc3nc(C)cc(C)n3)CC2)cc1 | 0 | 0 | - | 0 | 26 | 0
CCOC(=O)c1c2n(c3ccc(O)cc13)CCCCC2 | 0 | 0 | - | 0 | 25.4 | 0
CC1CCC2(CC1)NC(=O)N(CC(=O)NCc1ccc(Cl)cc1)C2=O (stereo not given) | 0 | 0 | 0 | 0 | 21 | 0
COc1ccc(NS(=O)(=O)c2cc(OC)ccc2OC)cc1 | 0 | 0 | 0 | 0 | 0 | -
COc1cc(NC(=O)COC(=O)CSc2cc(C)ccc2C)c(C)cc1[N+](=O)[O-] | 0 | 0 | 0 | 0 | 22.0 | 0
COc1ccc(NC(=O)CC2SC(=NCC3CCCO3)NC2=O)cc1 (stereo not given) | 0 | 0 | 0 | 0 | 26.2 | 0
O=C1N=C2SCCN2/C1=C\c1ccc(Cl)cc1 | 0 | 0 | - | 0 | 30 | 0
O=C(CNS(=O)(=O)c1ccc2ccccc2c1)OCc1nnc(-c2ccccc2)o1 | 0 | 0 | - | 0 | 34.2 | 0
CC(=O)Nc1nc(C)c(S(N)(=O)=O)s1 | 0 | 0 | - | 0 | 24.0 | 0
Cc1ccc(-n2cc(-c3ccccc3)c3c(=O)[nH]cnc32)cc1 | 0 | 0 | 0 | 0 | 45.3 | 0
O=C(OCC(=O)N1CCN(C(=O)c2ccco2)CC1)c1ccc(Cl)cc1 | 0 | 0 | 0 | 0 | 0 | -
O=C(COC(=O)c1cccc(F)c1)Nc1cccc(S(=O)(=O)N2CCCCC2)c1 | - | - | 0 | 0 | 22.3 | 0
COC(=O)c1ccc(C2C(Oc3ccc(OC)cc3)C(=O)N2CCc2ccc(OC)c(OC)c2)cc1 (stereo not given) | 0 | 0 | - | 0 | 34.6 | 0
CNC[C@H]1Oc2c(NS(=O)(=O)c3ccc(Cl)cc3)cccc2C(=O)N([C@H](C)CO)C[C@@H]1C | - | - | 0 | 0 | 0 | -
COc1ccc(NC(=O)Nc2ccc3c(c2)C(=O)N([C@H](C)CO)C[C@H](C)[C@H](CN(C)C(=O)Nc2ccccc2)OCCCC[C@H](C)O3)cc1 | - | - | 0 | 0 | 0 | -
Cc1ccnc(SCC(=O)Nc2cc(C)on2)n1 | 0 | 0 | 0 | 0 | 0 | -
O=C1N/C(=N\S(=O)(=O)c2ccccc2)S/C1=C\c1cc([N+](=O)[O-])ccc1O | 0 | 0 | 0 | 0 | 0 | -
O=C(NCCN1CCNCC1)c1ccccc1O | 0 | 0 | - | 0 | 0 | -
COc1ccc(/C(O)=C2/C(=O)C(=O)N(CCCN3CCOCC3)C2c2ccc(Cl)cc2)cc1 (stereo not given) | - | - | 0 | 0 | 23.8 | 0
Cc1ccc(NC(=O)c2sc3nc(C)nc(N4CCN(c5ccccn5)CC4)c3c2C)c(C)c1 | 0 | 0 | 0 | 0 | 0 | -
Cc1c(NC(=O)c2cc(-c3ccccc3)on2)c(=O)n(-c2ccccc2)n1C | 0 | 0 | 0 | 0 | 0 | -
O=C(COc1ccc(Cl)cc1)Nc1c(-c2cccs2)nc2ccccn12 | 0 | 0 | 0 | - | - | -
Cc1ccc(O)c(NC(=O)CN(C)S(=O)(=O)c2ccc(Cl)cc2)c1 | 0 | 0 | 0 | 0 | 29.9 | 0
C[C@H](CO)N1C[C@H](C)[C@@H](CN(C)Cc2ccc(Oc3ccccc3)cc2)Oc2c(NC(=O)c3ccc(-c4nccs4)cc3)cccc2C1=O | - | - | 0 | 0 | 0 | -
SMILES | Mot1-301 SUMO | CR mimetic SO | Ecoli rRNA inh | Cneo AK release | PglD DTNB | PglD confirm
CN(C)C(=O)[C@H]1[C@H](CO)[C@H]2Cn3c(ccc(C4=CCCCC4)c3=O)[C@@H]1N2Cc1ccncc1 | - | - | 0 | 0 | 0 | -
Cc1ccc(S(=O)(=O)Oc2ccc(/C=C(/NC(=O)c3ccccc3)C(=O)NCC(=O)O)cc2)cc1 | 0 | 0 | 0 | - | - | -
COc1cc(C(O)c2nc(-c3ccc(C)c(C)c3)cs2)ccc1F (stereo not given) | - | - | 0 | 0 | 25.1 | 0
OCCN1CCOCCN(CCO)CCOCC1 | 0 | 0 | - | 0 | 21.2 | 0
CC(Sc1nnc(N)s1)C(=O)Nc1ccc(N2CCOCC2)cc1 (stereo not given) | 0 | 0 | - | 0 | 21 | 0
Cc1cccc(C)c1NC(=O)COn1nnc2ccc(C(F)(F)F)cc21 | 0 | 0 | 0 | - | - | -
COc1cc(NC(=O)COC(=O)CSc2ccccc2F)c(C)cc1[N+](=O)[O-] | 0 | 0 | 0 | - | - | -
Cc1nn(Cc2ccccc2)c(Cl)c1/C=N/NC(=O)c1cccnc1 | 0 | 0 | 0 | 0 | 24.7 | 0
Cc1[nH]nc2c1C(c1ccc(OC(=O)c3ccco3)cc1)C(C#N)=C(N)O2 (stereo not given) | 0 | 0 | - | 0 | 0 | -
CC(=O)Nc1sc2c(c1CN1CCN(C)CC1)CCCC2 | 0 | 0 | - | 0 | 58.9 | 0
CCOc1ccc(-c2nnc(-c3cccs3)o2)cc1 | 0 | 0 | - | 0 | 26.6 | 0
CCCCCn1c(=O)c(Cc2ccccc2)c(O)c2ccccc21 | 0 | 0 | - | 0 | 22 | 0
CC(C)Oc1cccc(C(=O)C2CCCN(Cc3cnn(C(C)C)c3)C2)c1 (stereo not given) | 0 | 0 | 0 | - | - | -
COCCNC(=O)C[C@@H]1C[C@@H]2c3cc(NC(=O)C4CCC4)ccc3O[C@@H]2[C@@H](CO)O1 | - | - | 0 | 0 | 0 | -
Cc1ccc(S(=O)(=O)/N=C(/Nc2nc(C)cc(C)n2)N2CCOCC2)cc1 | 0 | 0 | - | 0 | 0 | -
CCC(=O)N1[C@@H]2Cn3c(ccc(-c4ccccc4)c3=O)[C@H]1[C@@H](C(=O)N(C)C)[C@@H]2CO | - | - | 0 | 0 | 0 | -
CCCNC(=O)Nc1ccc2c(c1)C(=O)N(C)C[C@H](OC)[C@@H](C)CN(Cc1ccc(-c3ccccn3)cc1)[C@@H](C)CO2 | - | - | 0 | - | - | -
O=C1OCCC1Sc1nnc(-c2ccc(Br)cc2)o1 (stereo not given) | 0 | 0 | - | 0 | 34 | 0
c1ccc(CNCCN2CCNCC2)nc1 | 0 | 0 | - | 0 | 30.3 | 0
CCC(Oc1ccccc1F)C(=O)NCCCn1ccnc1 (stereo not given) | 0 | 0 | 0 | 0 | 36.6 | 0
O=C1CSc2ccc(S(=O)(=O)NCc3ccc(F)cc3)cc2N1 | 0 | 0 | 0 | 0 | 0 | -
COc1cccc(C(=O)Nc2ccc3c(c2)C(=O)N(C)C[C@@H](OC)[C@@H](C)CN(CCc2ccccc2)[C@@H](C)CO3)c1 | - | - | 0 | 0 | 0 | -
O=[N+]([O-])c1cccc2nc(-c3ccccc3)c(-c3ccccc3)nc12 | 0 | 0 | 0 | 0 | 0 | -
Cc1ccc(OCC(=O)N(C)CCc2ccccn2)cc1 | 0 | 0 | 0 | 0 | 23.9 | 0
COCCNC(=O)CCCC(=O)NCCOC | 0 | 0 | - | 0 | 35 | 0
CCn1cc(/C=N\NC(=O)c2ccc3c(c2)c(C)c(C)n3Cc2ccccc2)c(C)n1 | 0 | 0 | - | 0 | 31.8 | 0
O=C(C[C@@H]1C=C[C@H](NC(=O)CN2CCOCC2)[C@H](CO)O1)NCc1cccc(F)c1 | - | - | 0 | 0 | 0 | -
Cc1cccc(-c2ccc([C@H]3[C@@H](CO)N4C(=O)CN(C(=O)c5cnccn5)C[C@H]34)cc2)c1 | - | - | 0 | - | - | -
